Results as given in PMC8197731 (The journal of pain, 2021).
“Also recorded” adds a separate entry of the source.

Legend:
mouse lung fibroblasts = conditions: ref [35]; cited from earlier work
rat astrocytes = conditions: ref [60]; cited from earlier work
[1] = system: human smooth muscle cells; conditions: ref [6]; cited from earlier work
[2] = system: human A-498 carcinoma cells; conditions: ref [35]; cited from earlier work
[3] = system: lamina IIo neurons in lumbar segments of mouse spinal cord
[4] = Solubility of the synthesized ligands; type: physicochemical; conditions: aqueous buffers (as printed for C751)
human PAR3 [5] = target: T1, human PAR3 (Homo sapiens, UniProt O00254); experiment: RTCA; type: cell-based
T1 sequence (O00254 22-374): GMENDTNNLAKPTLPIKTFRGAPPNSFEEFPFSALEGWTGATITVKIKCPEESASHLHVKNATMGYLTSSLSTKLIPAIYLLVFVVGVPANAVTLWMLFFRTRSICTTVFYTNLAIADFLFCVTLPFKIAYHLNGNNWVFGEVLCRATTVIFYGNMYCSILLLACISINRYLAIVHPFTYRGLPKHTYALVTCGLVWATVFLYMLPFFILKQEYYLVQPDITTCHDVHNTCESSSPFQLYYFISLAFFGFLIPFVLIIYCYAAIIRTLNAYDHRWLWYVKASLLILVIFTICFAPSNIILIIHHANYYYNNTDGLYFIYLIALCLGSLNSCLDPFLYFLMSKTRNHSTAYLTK
Outline: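 HEK293 Flp-In T-Rex cells stably carrying human PAR3 were induced with tetracycline (0.3 or 1 μg/mL, 48 h), then plated on poly-L-lysine E-plates in DMEM/F12 with 5% FBS. At Cell Index stabilization (~6 h), compound was added in quadruplicate at varying final concentrations. CI was read every minute for 4 h. Peak CI changes were normalized to percent of the plate's peak response, and EC50 was fitted across multiple plates.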

WT and PAR3^−/− mice [6] = experiment: Mechanical paw withdrawal threshold; type: in vivo, mouse
WT and PAR3^−/− mice [7] = experiment: Facial grimacing; type: in vivo, mouse; conditions: for facial grimacing, PAR3^−/− and WT / facial grimacing, WT and PAR3^−/−: male
WT and PAR3^−/− mice [8] = type: in vivo, mouse
WT and PAR3^−/− mice [9] = type: in vivo, mouse; remark: listed apart in the source
Outline: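 Eight-week-old male mice were primed by intraplantar injection and allowed to recover completely (14 d), then given 100 ng PGE2 into the same hind paw. Facial expressions were video-recorded with mice placed individually in 9×5×5 cm cubicles, using an adapted mouse grimace scale protocol. Scores were averaged per time point for each cohort, with 4 mice per genotype.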

human PAR3 [10] = target: T1, human PAR3; conditions: COS-7 cells transfected with human PAR3; ref [30]; cited from earlier work
Murine PAR3 = conditions: COS-7 cells transfected with murine PAR3; ref [47]; cited from earlier work
[11] = system: HEK293 cells not induced to express PAR3; experiment: RTCA; type: cell-based; conditions: varying concentrations of C660; Cell Index
Outline: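 Uninduced HEK293 Flp-In T-Rex cells were plated on poly-L-lysine E-plates in DMEM/F12 with 5% FBS, run alongside tetracycline-induced cells. Compound was added in quadruplicate at varying final concentrations once impedance stabilized (~6 h). Cell Index, calculated as (Zi−Z0)/15 Ω, was recorded every minute for 4 h, and peak changes after addition were taken.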

WT and PAR3^−/− mice [12] = experiment: Thermal sensitivity; type: in vivo, mouse; conditions: C660, Hargreaves
[13] = TFFLLR-NH2 100 μg, i.pl, male, n = 4/group
[14] = primed with IL-6 0.1 ng, i.pl, PGE2 100 ng after 14 d, n = 4/group
[15] = 2AT 30 pmol, hind paw, n = 4/group
[16] = primed with 2AT 30 pmol, i.pl, PGE2 100 ng after 14 d, n = 4/group
[17] = thrombin 10 units, i.pl, male, n = 4/group
[18] = thrombin 10 units, i.pl, male, n = 4/group, listed as thrombin
[19] = C660 30 pmol intraplantar, WT male mice, n = 4/group

Compound: TFRGAP
- ERK activation, mouse lung fibroblasts (mouse lung fibroblasts): induced extracellular regulated kinase (ERK) activation via PAR1 rather than PAR3
- Ca2+ response in rat astrocytes (rat astrocytes): elicited a Ca^2+ response in rat astrocytes
- Ca2+ response in human smooth muscle cells [1]: elicited a Ca^2+ response in rat astrocytes [60] and human smooth muscle cells
- ERK activation, A-498 cells [2]: induced extracellular regulated kinase (ERK) activation via PAR1 rather than PAR3

Compound: NC1=N[C@H](O)[C@H]2[C@H]3O[C@]4(O)O[C@@H]([C@@H](O)[C@@]2(N1)[C@@H]4O)[C@]3(O)CO [Tetrodotoxin (TTX), Tetrodotoxin, reference compound]
- effect of TTX on C660-induced increase of synaptic event frequency [3]: did not influence the effect of C660 on the increased frequency of synaptic events

Compound: TFRGAPPNSFEEF-pego3-KRRPAIYLLVFVVGV-amide [Compound C752]
- solubility [4]: improved
- activity in RTCA (human PAR3 [5]): not active

Compound: TFFLLR-NH2 [reference compound]
- mechanical hypersensitivity, PAR3^−/− vs WT (WT and PAR3^−/− mice [6]; [13]): significantly more robust and prolonged in PAR3^−/− mice; also recorded: more marked in the latter group. Cumulatively, the genotypic differences throughout 48 hours post-injection were significant
- mechanical withdrawal threshold, WT and PAR3^−/− (WT and PAR3^−/− mice [6]; [13]): induced mechanical hypersensitivity in both WT and PAR3^−/−; also recorded: significantly reduced mechanical withdrawal thresholds in WT and PAR3^−/− mice
- duration of facial grimacing, PAR3^−/− (WT and PAR3^−/− mice [7]; TFFLLR-NH2 100 μg, i.pl, PAR3^−/−): up to 5 hours
- facial grimacing, PAR3^−/− and WT (WT and PAR3^−/− mice [7]; TFFLLR-NH2 100 μg, i.pl, n = 4/group): induced prolonged facial grimacing in PAR3^−/− but not WT mice

Compound: carrageenan
- acute response, WT vs PAR3^−/− (WT and PAR3^−/− mice [6]; carrageenan, male mice (Supplementary Fig. S5A–B)): male WT and PAR3^−/− mice responded similarly to the inflammagen acutely
- acute response and hyperalgesic priming, female (WT and PAR3^−/− mice [8]; carrageenan, 8-week old female mice (Supplementary Fig. S6A–D)): loss of hyperalgesic priming occurred in both male and female mice
- hyperalgesic priming, PAR3^−/− vs WT, male (WT and PAR3^−/− mice [8]; primed with carrageenan, male mice (Supplementary Fig. S5C–D)): hyperalgesic priming was again reduced in the PAR3^−/− mice; also recorded: loss of hyperalgesic priming

Compound: IL-6: inflammatory cytokine interleukin 6
- hyperalgesic priming (facial grimacing), PAR3^−/− vs WT (WT and PAR3^−/− mice [9]; [14]): not significantly affected by PGE2 treatment in comparison to WT mice; also recorded: hyperalgesic priming was diminished as measured by mechanical hypersensitivity and grimacing in PAR3^−/− mice
- hyperalgesic priming (paw withdrawal), PAR3^−/− vs WT (WT and PAR3^−/− mice [8]; [14]): not significantly affected by PGE2 treatment in comparison to WT mice; also recorded: hyperalgesic priming was diminished as measured by mechanical hypersensitivity and grimacing in PAR3^−/− mice; also recorded: loss of hyperalgesic priming

Compound: 2-aminothiazo-4-yl-LIGRL-NH2 [Compound 2AT, reference compound]
- mechanical hypersensitivity, WT and PAR3^−/− (WT and PAR3^−/− mice [6]; 2AT 30 pmol, hind paw, male, n = 4/group): significantly increased (A) mechanical hypersensitivity; also recorded: did not show any differences in acute responses in PAR3^−/− mice
- duration of mechanical hypersensitivity, WT and PAR3^−/− (WT and PAR3^−/− mice [6]; [15]): up to 5 hours
- facial grimacing, WT and PAR3^−/− (WT and PAR3^−/− mice [7]; [15]): significantly increased (A) mechanical hypersensitivity (B) and facial grimacing
- duration of facial grimacing, WT and PAR3^−/− (WT and PAR3^−/− mice [7]; [15]): up to 5 hours
- facial grimacing after PGE2 (priming), WT and PAR3^−/− (WT and PAR3^−/− mice [9]; [16]): increased in both groups
- duration of mechanical hyperalgesia after PGE2 (priming), WT (WT and PAR3^−/− mice [8]; primed with 2AT 30 pmol, i.pl, PGE2 100 ng after 14 d, WT): up to 24 hours
- mechanical hyperalgesia after PGE2 (priming), WT and PAR3^−/− (WT and PAR3^−/− mice [8]; [16]): profound deficit in priming in the PAR3^−/− mice; also recorded: robust in the WT group only; also recorded: loss of hyperalgesic priming
- priming effect size (von Frey), WT vs PAR3^−/− (WT and PAR3^−/− mice [8]; primed with 2AT 30 pmol, i.pl, PGE2 100 ng after 14 d, unpaired t-test): significant genotype difference between WT and PAR3^−/− groups

Compound: AYPGKF-NH2 [reference compound]
- paw withdrawal threshold, WT and PAR3^−/− (WT and PAR3^−/− mice [6]; AYPGKF-NH2 100 μg, hind paw, male, n = 4/group): did not significantly change withdrawal thresholds and grimacing in WT while a transient effect was seen in PAR3^−/− mice; also recorded: did not change significantly in both WT and PAR3^−/− mice groups
- facial grimacing, PAR3^−/−, 1 hr (WT and PAR3^−/− mice [7]; AYPGKF-NH2 100 μg, i.pl, PAR3^−/−, 1 hr post-injection, n = 4/group): transiently increased
- facial grimacing, WT and PAR3^−/− (WT and PAR3^−/− mice [7]; AYPGKF-NH2 100 μg, i.pl, n = 4/group): did not significantly change withdrawal thresholds and grimacing in WT while a transient effect was seen in PAR3^−/− mice

Compound: Thrombin
- mechanical hypersensitivity, PAR3^−/− vs WT (WT and PAR3^−/− mice [6]; [17]): significantly greater in PAR3^−/− mice at 1, 3, and 5 hours post-injection
- mechanical hypersensitivity, WT and PAR3^−/− (WT and PAR3^−/− mice [6]; [17]): induced lasting mechanical hypersensitivity in both WT and PAR3^−/− mice
- mechanical hypersensitivity, PAR3^−/− vs WT (WT and PAR3^−/− mice [6]; [18]): significantly more robust and prolonged in PAR3^−/− mice
- mechanical hypersensitivity, WT and PAR3^−/− (WT and PAR3^−/− mice [6]; [18]): induced mechanical hypersensitivity in both WT and PAR3^−/−
- phosphoinositide signaling, human PAR3 (human PAR3 [10]): able to trigger robust phosphoinositide signaling
- duration of facial grimacing, PAR3^−/− (WT and PAR3^−/− mice [7]; thrombin 10 units, i.pl, PAR3^−/−): up to 5 hours
- facial grimacing, PAR3^−/− and WT (WT and PAR3^−/− mice [7]; thrombin 10 units, i.pl, n = 4/group): significantly increased facial grimacing in PAR3^−/− but not WT mice
- signaling, murine PAR3 (Murine PAR3): unable to signal on its own in response to thrombin

Compound: TFRGAPPNSFEEF-pego3-KLIPAIYLLVFVVGV-amide [Compound C751]
- solubility [4]: low solubility

Compound: TFRGAPPNSFEEF-pego3-Hdc [Compound C660]
- paw withdrawal threshold, PAR3^−/− (WT and PAR3^−/− mice [6]; C660 30 pmol intraplantar, PAR3^−/− male mice, n = 4/group): induces mechanical hypersensitivity and facial grimacing in WT but not PAR3^−/− mice; also recorded: significantly reduced paw withdrawal thresholds in the WT but not PAR3^−/− group; also recorded: little acute effect; also recorded: absent in PAR3 deficient mice
- duration of mechanical hypersensitivity, WT (WT and PAR3^−/− mice [6]; [19]): up to 24 hrs
- paw withdrawal threshold, WT (WT and PAR3^−/− mice [6]; [19]): induced mechanical hypersensitivity; also recorded: significantly reduced paw withdrawal thresholds; also recorded: prolonged mechanical hypersensitivity
- RTCA response, cells not induced to express PAR3 [11]: did not show a response; also recorded: absent when PAR3 is not expressed
- facial grimacing overall effect size, WT vs PAR3^−/− (WT and PAR3^−/− mice [7]; C660 30 pmol intraplantar, 24 hr period, n = 4/group): did not differ significantly between groups
- facial grimacing, PAR3^−/− (WT and PAR3^−/− mice [7]; C660 30 pmol intraplantar, PAR3^−/− mice): facial grimacing in WT but not PAR3^−/− mice; also recorded: little acute effect
- facial grimacing, WT (WT and PAR3^−/− mice [7]; [19]): transient increase in facial grimacing was observed with the WT cohort at the 1 hr time point; also recorded: noted in WT mice, although changes were transient
- affective (grimace) response to PGE2 after priming, WT vs PAR3^−/− (WT and PAR3^−/− mice [9]; primed with C660 30 pmol, PGE2 100 ng i.pl after 14 days): robust affective response in WT but not PAR3^−/− mice
- mEPSC amplitude [3]: no change in amplitude
- mEPSC frequency [3]: increased the frequency of mEPSCs
- hyperalgesic priming (paw withdrawal), PAR3^−/− (WT and PAR3^−/− mice [8]; primed with C660 30 pmol, PGE2 100 ng i.pl after 14 days, PAR3^−/−, n = 4/group): partially attenuated in PAR3^−/− cohort; also recorded: greatly reduced
- hyperalgesic priming (paw withdrawal), WT (WT and PAR3^−/− mice [8]; primed with C660 30 pmol, PGE2 100 ng i.pl after 14 days, WT, n = 4/group): caused hyperalgesic priming in WT mice
- heat sensitivity (WT and PAR3^−/− mice [12]): did not note any changes in heat sensitivity in either strain of mice
